# Assay outcomes from PubChem.
# HIV Env fusion: HIV envelope-mediated fusion inhibition; HeLa-JRFL Env/CEM21 cell fusion, luciferase; inhibition, % at 12.3 µM; 360,000 tested, 1.1% active; AID 651610;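 active = mean replicate inhibition score of at least 50 and every replicate individually at or above 50; inconclusive = only one of the two criteria met; inactive = mean below 50 and not all replicates reaching 50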;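 note: 0% = plate neutral controls and 100% = maraviroc near 300 nM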
# CDK5 inh: inhibitors of human CDK5/p35 kinase; Recombinant CDK5/p35, ADP-Glo luminescence, 60 min; inhibition, % at 10 µM; 330,000 tested, 0.01% active;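 active = highest replicate inhibition of at least 50% and at least 75% of replicates reaching 50%; inconclusive = only one of the two criteria met; inactive = both criteria failed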;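 note: plate controls were DMSO neutral control for no effect and GW8510 at 10 µM for full effect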
# Cneo AK release: causes C. neoformans cell lysis; adenylate kinase release luminescence, 4 h; normalised: neutral wells 0, clomiphene wells 100; lysis activity, % at 15 µM; 360,000 tested, 0.2% active; AID 651654;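 active = mean lysis activity across replicates of at least 80%, whatever share of replicates individually reach that level; inactive = mean lysis activity below 80%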
#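 Assay system: C. neoformans cells. Amount: yeast cell density of 5 × 10^6 cells/mL. Technique: AK luminescence. Buffer or medium: YPD. Times: static 4 h at 37 °C with compound, 1 h detection. Dosing: single-point compound dose. Read-out: lysis from increased AK signal.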
# GSIS activator: primary screen for activators of insulin secretion dependent on glucose, INS-1E cells, GLuc reporter luminescence; 370,000 tested, 0.61% active; activation, % at 16.6 µM; INS-1E GLuc reporter insulin secretion, 2-3 h;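 active = lowest replicate activation of at least 40%, so every replicate reaches that level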;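 note: 0% = median of neutral control wells and 100% = median of IBMX positive control wells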
# dFosB act: activators of mouse delta FosB homodimer | AID 493131 | activation, % at 25 µM | purified delta FosB, TAMRA-CDK5 oligo fluorescence polarization; percent of positive-control signal above neutral wells | 340,000 tested, 0.99% active;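 active = mean activation above about 17%, with every replicate also reaching it, limit read from the data, passing the limit was not always enough; inconclusive = only one of the two conditions met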
# Target sequence (P13346 whole entry, looked up): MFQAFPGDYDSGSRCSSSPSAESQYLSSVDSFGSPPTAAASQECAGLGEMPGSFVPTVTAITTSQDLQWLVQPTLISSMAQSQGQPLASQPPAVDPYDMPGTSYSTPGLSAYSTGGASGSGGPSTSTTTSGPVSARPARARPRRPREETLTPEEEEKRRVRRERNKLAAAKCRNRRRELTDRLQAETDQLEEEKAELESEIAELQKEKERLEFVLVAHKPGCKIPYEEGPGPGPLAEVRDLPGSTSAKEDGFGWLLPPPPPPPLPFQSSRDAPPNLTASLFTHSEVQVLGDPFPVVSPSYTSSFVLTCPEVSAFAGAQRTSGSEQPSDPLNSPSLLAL
# PAX8 inh HTS: lowers PAX8-driven luciferase in RMG-I cells. RMG-I TPO-luciferase reporter, SteadyGlo, 24 h. inhibition, % at 12.6 µM. 360,000 tested, 1.2% active. AID 652154;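 active = mean replicate inhibition at least 60% with every replicate also reaching 60%; inconclusive = only one of the two criteria is met; inactive = mean below 60% and not all replicates reaching 60%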;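 note: luciferase light reporting Pax8 driven TPO promoter activity; plate controls were median of neutral control wells for no effect and mitoxantrone controls for full effect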
# Starred values were filed as active, the others as inactive; ? = inconclusive; · = no result given; ! = a repeat was not active; [ ] = dose if it differs, or a comment. A selection: hits, their analogues and other compounds. The true share with any hit is near 2.9%.
SMILES,HIV Env fusion,CDK5 inh,Cneo AK release,GSIS activator,dFosB act,PAX8 inh HTS
CC(=O)c1ccc(NC(=O)CSc2nnc(Cn3cnc4ccccc43)o2)cc1,0.9,1.0,0.5,-2.0,-5.5,0.4
CCOC(=O)c1sc(NC(=O)Cn2nnc3sc4c(c3c2=O)CCC(C(C)(C)C)C4)nc1C (configuration not stated),·,-6.3,3.4,-4.0,-3.8,72.9*
CCC(CC)C(=O)Nc1nnc(S(=O)(=O)N2c3ccccc3CC2C)s1 (configuration not stated),-5.9,-2.2,-0.3,9.1,-0.3,16.5
C[C@@H]1CN([C@@H](C)CO)S(=O)(=O)c2ccc(C#Cc3ccccn3)cc2O[C@H]1CN(C)Cc1ccccc1,6.5[16.7 µM],·,100.5*,-10.3,·,·
CC1CC(C)CN(C(=O)/C=C/c2ccc([N+](=O)[O-])s2)C1 (configuration not stated),-11.7,-2.7,0.6,-5.5,-8.8,67.6*
C[C@@H]1CCCCO[C@H](CN(C)C(=O)Nc2ccc(C(F)(F)F)cc2)[C@H](C)CN([C@@H](C)CO)C(=O)c2cc(NS(=O)(=O)c3ccc(F)cc3)ccc2O1,3.1[16.7 µM],·,3.6,18.6,·,68.3*
CN(CC(=O)Nc1ccc(F)c(Cl)c1)S(=O)(=O)c1ccc2c(c1)n(C)c(=O)c(=O)n2C,8.0,·,-2.3,1.7,42.0*,-26.9
C[C@@H]1CN([C@H](C)CO)C(=O)c2cc(NC(=O)Nc3ccc(C(F)(F)F)cc3)ccc2O[C@@H](C)CCCCO[C@H]1CN(C)C(=O)c1ccccc1,56.0*[16.7 µM],·,-2.8,3.5,·,101.8*
C[C@H]1CCCCO[C@H](CN(C)Cc2ccccc2)[C@@H](C)CN([C@@H](C)CO)C(=O)c2cc(NS(=O)(=O)c3ccc(Cl)cc3)ccc2O1,47.3[16.7 µM],·,4.0,-25.2,·,39.6
CCCNC(=O)N1C[C@H](O)COC[C@@H]2O[C@@H](CC(=O)NCc3ccc(Cl)c(Cl)c3)CC[C@H]21,10.9[16.7 µM],·,-3.4,-3.2,·,-8.5
C[C@@H]1CN([C@H](C)CO)C(=O)c2cc(NS(=O)(=O)c3ccccc3)ccc2O[C@@H](C)CCCCO[C@H]1CN(C)Cc1ccc(C(F)(F)F)cc1,10.1[16.7 µM],·,-11.1,-30.6,·,102.4*
CCN(C[C@@H]1N[C@@H](CO)[C@H]1c1ccc(-c2ccc(F)cc2)cc1)C(=O)CN(C)C,·,·,-0.1,12.4,·,58.4
COc1ccc2c3c(n(C)c2c1)[C@@H](CO)N(S(C)(=O)=O)CC31CCN(Cc2cccnc2)CC1,·,·,·,10.8,·,-9.0
C[C@@H]1CN([C@H](C)CO)C(=O)Cc2cc(NC(=O)Nc3ccc(F)cc3)ccc2O[C@H]1CN(C)Cc1ccc(Cl)c(Cl)c1,10.6[16.7 µM],·,-14.8,16.7,·,108.8*
O=C(CCCSc1nnc(SCCCC(=O)c2ccc(F)cc2)s1)c1ccc(F)cc1,59.7*,2.0,-0.7,·,-10.6,·
CNC[C@@H]1Oc2ccc(NC(=O)NC3CCCCC3)cc2C(=O)N([C@@H](C)CO)C[C@H]1C,·,·,1.8,14.3,·,9.6
O=C(c1cccc(S(=O)(=O)N2CCCCC2)c1)N1CCN(c2ccccc2)CC1,7.7,0.2,-3.0,-2.9,0.8,14.7
COc1ccccc1CN(C)C[C@@H]1OCc2cn(nn2)CCCC(=O)N([C@@H](C)CO)C[C@H]1C,·,·,·,2.6,·,11.4
CC(=O)Cc1nsc(NC(=O)c2ccc(-c3cccc(C(F)(F)F)c3)o2)n1,-122.0,-0.4,-0.6,-12.2,-10.5,·
COc1ccc(C)c(-n2c(=O)n(Cc3ccccc3)c(=O)c3[nH]cnc32)c1,8.9,·,-0.7,62.9*,·,-8.0
Cc1cccc(C)c1NC(=O)C1(C)CN(S(C)(=O)=O)CC(=O)N1CCc1ccccc1F (configuration not stated),57.3*,·,·,2.0,·,-3.8
CN1C(=O)c2cc(NC(=O)c3cscn3)ccc2OC[C@@H]2O[C@@H](CC(=O)NCc3ccc(Cl)c(Cl)c3)CC[C@H]21,57.2*[16.7 µM],·,1.0,-6.7,·,-2.4
CN(C)C(=O)c1ccc(-c2ccc([C@@H]3[C@@H](CO)N4C(=O)CN(C(=O)C5CC5)C[C@@H]34)cc2)cc1,·,·,·,66.5*,·,-8.9
C[C@@H]1CN([C@@H](C)CO)C(=O)Cc2cc(N(C)C)ccc2O[C@H]1CN(C)Cc1ccc(Oc2ccccc2)cc1,34.0[16.7 µM],·,·,-7.6,·,81.5*
CO[C@H](CN(C)C(=O)Nc1ccc(F)cc1)[C@@H](C)CN(Cc1ccccc1Cl)[C@@H](C)CO,·,·,0.4,7.6,·,·
SMILES,HIV Env fusion,CDK5 inh,Cneo AK release,GSIS activator,dFosB act,PAX8 inh HTS
CCc1ccc(/C=C2/Sc3ccccc3N(CC(=O)NCCCN3CCOCC3)C2=O)cc1,-1.3,-2.1,0.2,-6.9,-3.7,10.3
CCC1(O)CC2CN(CCc3c([nH]c4ccccc34)C(C(=O)OC)(c3cc4c(cc3OC)N(C=O)C3C(O)(C(=O)OC)C(OC(C)=O)C5(CC)C=CCN6CCC43C65)C2)C1 (configuration not stated),-8.5,-1.7,·,-14.0,-4.6,83.1*
O=C(C[C@H]1CC[C@H](NC(=O)c2ccccc2)[C@H](CO)O1)Nc1ccc(-c2ccccc2)cc1,8.4[16.7 µM],·,1.5,10.8,·,12.9
O=C(C[C@@H]1CC[C@H](NS(=O)(=O)c2ccc(F)cc2)[C@H](CO)O1)NCCN1CCCCC1,-1.8[16.7 µM],·,·,15.5,·,1.4
O=C(Nc1cccc(C(F)(F)F)c1)N1CCC(c2nc(-c3ccc(F)cc3)no2)CC1,68.8*,-3.1,-4.8,-32.2,-11.9,·
C[C@@H]1CN([C@@H](C)CO)C(=O)c2c(c3ccccc3n2C)-c2ccccc2CO[C@@H]1CN(C)S(=O)(=O)c1ccccc1C#N,-67.1[16.7 µM],·,55.3,1.0,·,-1.8
CN1CCc2c(sc(NC(=O)c3ccc([N+](=O)[O-])o3)c2C(N)=O)C1,71.7*,1.2,2.0,-4.1,-5.5,95.3*
Cc1ccc(S(=O)(=O)N(C)C[C@H]2OCc3cnnn3CCCC(=O)N([C@@H](C)CO)C[C@H]2C)cc1,11.2,·,1.9,7.9,·,62.2*!
C[C@H]1CN([C@@H](C)CO)C(=O)c2cccc(NC(=O)C3CCCCC3)c2O[C@@H]1CN(C)C(=O)Nc1ccc2c(c1)OCO2,·,·,-1.7,12.2,·,-11.2
Fc1ccc(/C=N/c2c(-c3ccc(F)cc3)nc3n2CCS3)cc1,·,2.0,0.3,62.3*,-9.9,·
Fc1ccccc1-c1nnc2ccc3ccccc3n12,-7.2,0.5,1.6,53.2*,-2.1,-7.8
C[C@@H]1CCCCO[C@@H](CN(C)C(=O)NC2CCCCC2)[C@H](C)CN([C@H](C)CO)C(=O)c2cc(NC(=O)Nc3ccc(F)cc3)ccc2O1,-6.9[16.7 µM],·,-0.3,-22.8,·,73.9*
O=C(C1CCCC1)N1CC2(C1)[C@H](c1ccccc1)[C@@H](CO)N2Cc1cncnc1,-17.8[16.7 µM],·,·,8.7,·,-17.5
CSc1ccccc1CNc1nc(NCC2CC2)nc2ccsc12,56.3*,·,-0.9,-21.8,·,47.9
